Measured values taken from ChEMBL document CHEMBL1122226, “6-Aryl-4,5-dihydro-3(2H)-pyridazinones. A new class of compounds with platelet aggregation inhibiting and hypotensive activities” (J Med Chem, 1983).
≈ marks a conversion by molar mass, not a printed value.

Species: Homo sapiens
Assay: In vitro inhibition of ADP-induced human platelet aggregation
Assay type: functional
Conditions: Homo sapiens; read-out: EC50
How it was run: (§1)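 Human venous blood citrated with 10% v/v sodium citrate (3.8%); platelet-rich plasma spun at 300g, 10 min, 4 °C, used within 2 h. Compound in Me2SO (1% final) preincubated 10 min at room temperature; aggregation triggered by collagen 0.02 mg/mL final or ADP 0.85 μg/mL final; maximum rate read in Born aggregometer. EC50 from log dose–effect regression with 95% confidence limits.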

First: C[N+]1(CC(=O)Nc2ccc(C3=NNC(=O)CC3)cc2)CCCC1.[Cl-]
Second: CCC(=O)Nc1ccc(C2=NNC(=O)CC2)cc1
The EC50 of the first is higher: over 46.4 µg/mL for the first, 0.64 µg/mL (≈ 2.61 µM) for the second.

First: CC1CC(c2ccc(NC(=O)CCl)cc2)=NNC1=O (stereo not given)
Second: CC1CC(c2ccc(N)cc2)=NNC1=O (stereo not given)
The EC50 of the first is 2-fold lower: 21.9 µg/mL (≈ 78.3 µM) for the first, 43.8 µg/mL (≈ 216 µM) for the second.

CC(Br)C(=O)Nc1ccc(C2=NNC(=O)CC2C)cc1 (stereo not given) and CC1CC(=O)NN=C1c1ccc(NC(=O)C(C)(C)Br)cc1 (stereo not given) are within 1.5-fold of each other in EC50: 0.26 µg/mL (≈ 0.769 µM) for the first, 0.33 µg/mL (≈ 0.937 µM) for the second.

O=C1CCC(c2ccc(NC(=O)CCCl)cc2)=NN1 and CC(=O)Nc1ccc(C2=NNC(=O)CC2)cc1 are within 1.5-fold of each other in EC50: 0.98 µg/mL (≈ 3.5 µM) for the first, 1 µg/mL (≈ 4.32 µM) for the second.

Going from CCC(Cl)C(=O)Nc1ccc(C2=NNC(=O)CC2)cc1 (stereo not given) to CN1N=C(c2ccc(NC(=O)CCl)cc2)CCC1=O, the EC50 rises from 1.47 µg/mL (≈ 5 µM) to over 46.4 µg/mL.

Molecule CC1CC(=O)NN=C1c1ccc(NC(=O)CCCl)cc1 (stereo not given) has an EC50 of 0.16 µg/mL (≈ 0.545 µM).

Species: Homo sapiens
Assay: In vitro inhibition of collagen-induced human platelet aggregation.
Assay type: functional, organism-based
Conditions: Homo sapiens; read-out: EC50
How it was run: as §1

Compared with C[N+]1(CC(=O)Nc2ccc(C3=NNC(=O)CC3)cc2)CCCC1.[Cl-], CCC(=O)Nc1ccc(C2=NNC(=O)CC2)cc1 is lower in EC50: over 46.4 µg/mL for the first, 0.74 µg/mL (≈ 3.02 µM) for the second.

Going from CC1CC(c2ccc(NC(=O)CCl)cc2)=NNC1=O (stereo not given) to CC1CC(c2ccc(N)cc2)=NNC1=O (stereo not given), the EC50 rises from 6.31 µg/mL (≈ 22.6 µM) to 46.9 µg/mL (≈ 231 µM) (7.4-fold).

O=C1CCC(c2ccc(NC(=O)CCCl)cc2)=NN1 and CC(=O)Nc1ccc(C2=NNC(=O)CC2)cc1 are within 1.5-fold of each other in EC50: 0.9 µg/mL (≈ 3.22 µM) for the first, 1.09 µg/mL (≈ 4.71 µM) for the second.

First: CCC(Cl)C(=O)Nc1ccc(C2=NNC(=O)CC2)cc1 (stereo not given)
Second: CN1N=C(c2ccc(NC(=O)CCl)cc2)CCC1=O
The EC50 of the first is lower: 3.16 µg/mL (≈ 10.8 µM) for the first, over 46.4 µg/mL for the second.

Species: Homo sapiens
Assay: Relative activity (compared to acetylsalicylic acid) for in vitro inhibition of collagen-induced human platelet aggregation
Assay type: functional
Conditions: not given

With C[N+]1(CC(=O)Nc2ccc(C3=NNC(=O)CC3)cc2)CCCC1.[Cl-] the Relative activity was under 11.
CN1N=C(c2ccc(NC(=O)CCl)cc2)CCC1=O gave a Relative activity of under 11.

Compared with CC1CC(c2ccc(NC(=O)CCl)cc2)=NNC1=O (stereo not given), CC1CC(c2ccc(N)cc2)=NNC1=O (stereo not given) is lower in Relative activity: 78 for the first, 11 for the second.

First: O=C1CCC(c2ccc(NC(=O)CCCl)cc2)=NN1
Second: CCC(=O)Nc1ccc(C2=NNC(=O)CC2)cc1
The Relative activity of the first is lower: 549 for the first, 668 for the second.

Compared with CC(=O)Nc1ccc(C2=NNC(=O)CC2)cc1, CCC(Cl)C(=O)Nc1ccc(C2=NNC(=O)CC2)cc1 (stereo not given) is lower in Relative activity: 453 for the first, 156 for the second.

For CC1CC(=O)NN=C1c1ccc(NC(=O)CCCl)cc1 (stereo not given), the Relative activity was 1647.

System: Rattus norvegicus
Assay: In vitro hypotensive activity in anesthetized rats after intraperitoneal administration.
Assay type: functional
Conditions: ip, in the assay text read “In vivo” for “In vitro”
How it was run: (§2)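 Male Sprague-Dawley rats, 230-280 g, urethane-anesthetized (ip); carotid arterial pressure recorded continuously by pressure transducer. Compounds given ip at 2 mL/kg. ED20, dose lowering mean carotid pressure by 20%, from log dose–effect regression; dihydralazine as reference.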

Going from C[N+]1(CC(=O)Nc2ccc(C3=NNC(=O)CC3)cc2)CCCC1.[Cl-] to CCC(=O)Nc1ccc(C2=NNC(=O)CC2)cc1, the ED20 falls from over 1 mg/kg to 0.06 mg/kg.

CC1CC(c2ccc(NC(=O)CCl)cc2)=NNC1=O (stereo not given) and CC1CC(c2ccc(N)cc2)=NNC1=O (stereo not given) cannot be ordered by ED20: over 1 mg/kg for the first, over 1 mg/kg for the second.

Going from CC(Br)C(=O)Nc1ccc(C2=NNC(=O)CC2C)cc1 (stereo not given) to CC1CC(=O)NN=C1c1ccc(NC(=O)C(C)(C)Br)cc1 (stereo not given), the ED20 rises from 0.4 mg/kg to 2.93 mg/kg (7.3-fold).

Going from O=C1CCC(c2ccc(NC(=O)CCCl)cc2)=NN1 to CC(=O)Nc1ccc(C2=NNC(=O)CC2)cc1, the ED20 falls from over 1 mg/kg to 0.2 mg/kg.

First: CCC(Cl)C(=O)Nc1ccc(C2=NNC(=O)CC2)cc1 (stereo not given)
Second: CN1N=C(c2ccc(NC(=O)CCl)cc2)CCC1=O
The ED20 of the first is lower: 0.37 mg/kg for the first, over 1 mg/kg for the second.

For CC1CC(=O)NN=C1c1ccc(NC(=O)CCCl)cc1 (stereo not given), the ED20 was 0.044 mg/kg.

System: Rattus norvegicus
Assay: Ex vivo inhibition of collagen-induced rat platelet aggregation after peroral administration
Assay type: functional
Conditions: po
How it was run: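 Male Sprague-Dawley rats, 200-250 g, dosed orally, three rats per dose. Blood drawn by heart puncture under ether 1 h post-dose; platelet-rich plasma prepared by centrifugation; aggregation induced with collagen 0.02 mg/mL final, maximum rate read in Born aggregometer.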

Going from CC(Br)C(=O)Nc1ccc(C2=NNC(=O)CC2C)cc1 (stereo not given) to CC1CC(=O)NN=C1c1ccc(NC(=O)C(C)(C)Br)cc1 (stereo not given), the ED33 falls from 8.18 mg/kg to 3.49 mg/kg (2.3-fold).

O=C1CCC(c2ccc(NC(=O)CCCl)cc2)=NN1 and CCC(=O)Nc1ccc(C2=NNC(=O)CC2)cc1 are within 1.5-fold of each other in ED33: 41.7 mg/kg for the first, 41.6 mg/kg for the second.

Work on CC1CC(=O)NN=C1c1ccc(NC(=O)CCCl)cc1 (stereo not given) yielded an ED33 of 47.5 mg/kg.

System: not listed separately
Assay: In vitro inhibition of collagen induced aggregation of human plateles and the ratio of ED33 to EC50 was reported
Assay type: functional
Conditions: not given
How it was run: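 Ratio of oral ED33 (male Sprague-Dawley rats, 3 per dose, blood taken 1 h post-dose, collagen-triggered aggregation) to in vitro EC50 (human citrated platelet-rich plasma, 10 min room-temperature preincubation in 1% Me2SO, collagen 0.02 mg/mL final, regression-derived).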

First: CC(Br)C(=O)Nc1ccc(C2=NNC(=O)CC2C)cc1 (stereo not given)
Second: CC1CC(=O)NN=C1c1ccc(NC(=O)C(C)(C)Br)cc1 (stereo not given)
The Ratio of the first is higher: 14.1 for the first, 3.9 for the second.

First: O=C1CCC(c2ccc(NC(=O)CCCl)cc2)=NN1
Second: CCC(=O)Nc1ccc(C2=NNC(=O)CC2)cc1
The Ratio of the first is lower: 46.3 for the first, 56.3 for the second.

Work on CC1CC(=O)NN=C1c1ccc(NC(=O)CCCl)cc1 (stereo not given) yielded a Ratio of 158.

System: Rattus norvegicus
Assay: Activity relative to dihydralazine for in vitro hypotensive activity in anesthetized rats
Assay type: functional
Conditions: in the assay text read “in vivo” for “in vitro”
How it was run: as §2

C[N+]1(CC(=O)Nc2ccc(C3=NNC(=O)CC3)cc2)CCCC1.[Cl-] showed a Relative activity of under 0.34.
In the case of CC1CC(c2ccc(NC(=O)CCl)cc2)=NNC1=O (stereo not given), the Relative activity is reported as under 0.34.
For CC1CC(c2ccc(N)cc2)=NNC1=O (stereo not given), the Relative activity was under 0.34.
For O=C1CCC(c2ccc(NC(=O)CCCl)cc2)=NN1, the Relative activity was under 0.34.
Molecule CN1N=C(c2ccc(NC(=O)CCl)cc2)CCC1=O has a Relative activity of under 0.34.

Going from CC(Br)C(=O)Nc1ccc(C2=NNC(=O)CC2C)cc1 (stereo not given) to CC1CC(=O)NN=C1c1ccc(NC(=O)C(C)(C)Br)cc1 (stereo not given), the Relative activity falls from 0.85 to 0.12.

Compared with CC(=O)Nc1ccc(C2=NNC(=O)CC2)cc1, CCC(=O)Nc1ccc(C2=NNC(=O)CC2)cc1 is higher in Relative activity: 1.69 for the first, 5.63 for the second.

First: CCC(Cl)C(=O)Nc1ccc(C2=NNC(=O)CC2)cc1 (stereo not given)
Second: CC1CC(=O)NN=C1c1ccc(NC(=O)CCCl)cc1 (stereo not given)
The Relative activity of the first is lower: 0.91 for the first, 7.68 for the second.

Species: Rattus norvegicus
Assay: Relative activity in rats based on acetylsalicylic acid
Assay type: functional
Conditions: not given

First: CC(Br)C(=O)Nc1ccc(C2=NNC(=O)CC2C)cc1 (stereo not given)
Second: CC1CC(=O)NN=C1c1ccc(NC(=O)C(C)(C)Br)cc1 (stereo not given)
The Relative activity of the first is lower: 28.5 for the first, 66.8 for the second.

O=C1CCC(c2ccc(NC(=O)CCCl)cc2)=NN1 and CCC(=O)Nc1ccc(C2=NNC(=O)CC2)cc1 are the same in Relative activity: 5.6 for the first, 5.6 for the second.

With CC1CC(=O)NN=C1c1ccc(NC(=O)CCCl)cc1 (stereo not given) the Relative activity was 4.9.
